What is called inhibition is the relative decrease from the control value, in per cent.

These results are taken from ChEMBL document CHEMBL5653631, “A Potent and Selective ULK1 Inhibitor Suppresses Autophagy and Sensitizes Cancer Cells to Nutrient Stress” (iScience, 2018).

Assay [1] has as its target T1, Ephrin type-B receptor 2 (Homo sapiens) (UniProt P29323).
T1 sequence (whole entry): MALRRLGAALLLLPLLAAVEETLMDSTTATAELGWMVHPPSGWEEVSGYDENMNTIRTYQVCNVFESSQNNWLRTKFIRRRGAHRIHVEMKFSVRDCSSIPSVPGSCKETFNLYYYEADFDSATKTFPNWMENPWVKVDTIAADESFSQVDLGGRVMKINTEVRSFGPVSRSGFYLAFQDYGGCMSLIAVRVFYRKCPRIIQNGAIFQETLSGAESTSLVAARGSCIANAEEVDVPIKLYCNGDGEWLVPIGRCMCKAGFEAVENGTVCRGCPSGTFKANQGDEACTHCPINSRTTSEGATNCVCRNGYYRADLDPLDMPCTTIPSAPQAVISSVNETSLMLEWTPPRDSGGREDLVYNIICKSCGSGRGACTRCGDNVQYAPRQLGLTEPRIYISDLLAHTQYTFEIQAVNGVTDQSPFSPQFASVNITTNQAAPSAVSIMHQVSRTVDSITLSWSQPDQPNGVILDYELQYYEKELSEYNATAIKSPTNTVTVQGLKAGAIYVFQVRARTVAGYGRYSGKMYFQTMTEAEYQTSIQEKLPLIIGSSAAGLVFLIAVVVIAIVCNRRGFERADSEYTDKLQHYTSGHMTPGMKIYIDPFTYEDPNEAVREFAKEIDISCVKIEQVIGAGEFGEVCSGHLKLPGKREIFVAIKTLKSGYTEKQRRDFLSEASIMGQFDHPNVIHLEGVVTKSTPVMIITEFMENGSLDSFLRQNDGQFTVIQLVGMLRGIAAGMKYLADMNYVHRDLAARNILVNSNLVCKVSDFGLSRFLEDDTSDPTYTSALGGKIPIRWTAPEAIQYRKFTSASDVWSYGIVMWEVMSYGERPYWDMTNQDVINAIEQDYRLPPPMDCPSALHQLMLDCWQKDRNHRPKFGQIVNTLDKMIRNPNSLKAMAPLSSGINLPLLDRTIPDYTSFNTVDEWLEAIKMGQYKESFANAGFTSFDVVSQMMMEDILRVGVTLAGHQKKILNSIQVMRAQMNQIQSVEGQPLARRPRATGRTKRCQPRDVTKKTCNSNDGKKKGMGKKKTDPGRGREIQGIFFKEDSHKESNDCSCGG
The assay is described as follows: Inhibition of human recombinant EphB2 at 40 nM related to control ULK1.

In assay [2] the target is MAP kinase-activated protein kinase 2 (Homo sapiens) (UniProt P49137). The assay is described as follows: Inhibition of human recombinant MAPKAPK2 at 40 nM in presence of ATP by radiometric assay relative to control.
MAP kinase-activated protein kinase 2 (Homo sapiens), sequence (P49137 whole entry, looked up): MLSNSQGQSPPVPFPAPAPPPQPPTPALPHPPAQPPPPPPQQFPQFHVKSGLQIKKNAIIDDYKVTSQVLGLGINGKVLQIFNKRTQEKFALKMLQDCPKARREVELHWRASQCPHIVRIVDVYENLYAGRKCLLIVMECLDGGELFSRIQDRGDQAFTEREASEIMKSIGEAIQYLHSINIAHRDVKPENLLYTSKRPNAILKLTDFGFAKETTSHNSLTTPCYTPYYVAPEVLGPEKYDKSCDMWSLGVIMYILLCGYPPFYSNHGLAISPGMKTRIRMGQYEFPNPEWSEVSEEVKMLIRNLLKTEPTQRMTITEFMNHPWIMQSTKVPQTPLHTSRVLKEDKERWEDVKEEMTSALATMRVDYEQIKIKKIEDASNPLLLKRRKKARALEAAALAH
Assay [3] addresses Serine/threonine-protein kinase MARK2 (Homo sapiens) (UniProt Q7KZI7). The assay is described as follows: Inhibition of human recombinant MARK2 at 40 nM related to control ULK1.
Assay [4] deals with Platelet-derived growth factor receptor beta (Homo sapiens) (UniProt P09619). The assay is described as follows: Inhibition of human recombinant PDGFRb at 40 nM related to control ULK1.
The target in assay [5] is Serine-protein kinase ATM (Homo sapiens) (UniProt Q13315). The assay is described as follows: Inhibition of human recombinant ATM at 40 nM related to control ULK1. In short, it runs like this: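 Radiometric activity assays in a panel of 327 human recombinant kinases, each run in duplicate at one inhibitor concentration. Activity remaining is expressed as percent of vehicle control, and percent inhibition is calculated as 100% minus percent activity remaining.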

Assay [6] has as its target ALK tyrosine kinase receptor (Homo sapiens) (UniProt Q9UM73). The assay is described as follows: Inhibition of human recombinant ALK at 40 nM in presence of ATP by radiometric assay relative to control. In short, it runs like this: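 Panel of 327 recombinant human kinases in radiometric activity assays, each screened in duplicate at a single inhibitor concentration; percent activity remaining relative to vehicle control, percent inhibition taken as 100 minus activity remaining.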

Assay [7] has as its target T2, Serine/threonine-protein kinase NLK (Homo sapiens) (UniProt Q9UBE8).
T2 sequence (whole entry): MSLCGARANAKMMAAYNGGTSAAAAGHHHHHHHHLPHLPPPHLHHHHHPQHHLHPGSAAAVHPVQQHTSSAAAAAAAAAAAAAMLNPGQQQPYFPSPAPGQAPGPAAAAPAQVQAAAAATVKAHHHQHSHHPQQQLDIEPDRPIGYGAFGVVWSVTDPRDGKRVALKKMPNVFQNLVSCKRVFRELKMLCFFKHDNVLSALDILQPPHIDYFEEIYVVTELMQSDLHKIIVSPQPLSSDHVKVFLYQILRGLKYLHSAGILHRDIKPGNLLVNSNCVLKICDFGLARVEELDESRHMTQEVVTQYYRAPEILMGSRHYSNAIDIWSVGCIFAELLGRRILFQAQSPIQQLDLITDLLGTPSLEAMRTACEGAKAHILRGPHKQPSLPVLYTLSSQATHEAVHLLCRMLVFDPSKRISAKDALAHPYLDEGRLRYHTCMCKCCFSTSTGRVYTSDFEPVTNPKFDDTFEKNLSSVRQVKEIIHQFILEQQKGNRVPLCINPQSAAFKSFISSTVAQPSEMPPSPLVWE
The assay is described as follows: Inhibition of human recombinant NLK at 40 nM related to control ULK1.

Assay [8] addresses Cyclin-dependent kinase 18 (Homo sapiens) (UniProt Q07002). The assay is described as follows: Inhibition of human recombinant PCTAIRE3 at 500 nM in presence of ATP by radiometric assay relative to control.
Assay [9] deals with Fibroblast growth factor receptor 4 (Homo sapiens) (UniProt P22455). Kind of assay: Inhibition of human recombinant FGFR4 at 500 nM related to control ULK1.
For assay [10], the target named is eIF-2-alpha kinase GCN2 (Homo sapiens) (UniProt Q9P2K8). The assay is described as follows: Inhibition of human recombinant GCN2 at 500 nM related to control ULK1.
eIF-2-alpha kinase GCN2 (Homo sapiens), sequence (Q9P2K8 whole entry): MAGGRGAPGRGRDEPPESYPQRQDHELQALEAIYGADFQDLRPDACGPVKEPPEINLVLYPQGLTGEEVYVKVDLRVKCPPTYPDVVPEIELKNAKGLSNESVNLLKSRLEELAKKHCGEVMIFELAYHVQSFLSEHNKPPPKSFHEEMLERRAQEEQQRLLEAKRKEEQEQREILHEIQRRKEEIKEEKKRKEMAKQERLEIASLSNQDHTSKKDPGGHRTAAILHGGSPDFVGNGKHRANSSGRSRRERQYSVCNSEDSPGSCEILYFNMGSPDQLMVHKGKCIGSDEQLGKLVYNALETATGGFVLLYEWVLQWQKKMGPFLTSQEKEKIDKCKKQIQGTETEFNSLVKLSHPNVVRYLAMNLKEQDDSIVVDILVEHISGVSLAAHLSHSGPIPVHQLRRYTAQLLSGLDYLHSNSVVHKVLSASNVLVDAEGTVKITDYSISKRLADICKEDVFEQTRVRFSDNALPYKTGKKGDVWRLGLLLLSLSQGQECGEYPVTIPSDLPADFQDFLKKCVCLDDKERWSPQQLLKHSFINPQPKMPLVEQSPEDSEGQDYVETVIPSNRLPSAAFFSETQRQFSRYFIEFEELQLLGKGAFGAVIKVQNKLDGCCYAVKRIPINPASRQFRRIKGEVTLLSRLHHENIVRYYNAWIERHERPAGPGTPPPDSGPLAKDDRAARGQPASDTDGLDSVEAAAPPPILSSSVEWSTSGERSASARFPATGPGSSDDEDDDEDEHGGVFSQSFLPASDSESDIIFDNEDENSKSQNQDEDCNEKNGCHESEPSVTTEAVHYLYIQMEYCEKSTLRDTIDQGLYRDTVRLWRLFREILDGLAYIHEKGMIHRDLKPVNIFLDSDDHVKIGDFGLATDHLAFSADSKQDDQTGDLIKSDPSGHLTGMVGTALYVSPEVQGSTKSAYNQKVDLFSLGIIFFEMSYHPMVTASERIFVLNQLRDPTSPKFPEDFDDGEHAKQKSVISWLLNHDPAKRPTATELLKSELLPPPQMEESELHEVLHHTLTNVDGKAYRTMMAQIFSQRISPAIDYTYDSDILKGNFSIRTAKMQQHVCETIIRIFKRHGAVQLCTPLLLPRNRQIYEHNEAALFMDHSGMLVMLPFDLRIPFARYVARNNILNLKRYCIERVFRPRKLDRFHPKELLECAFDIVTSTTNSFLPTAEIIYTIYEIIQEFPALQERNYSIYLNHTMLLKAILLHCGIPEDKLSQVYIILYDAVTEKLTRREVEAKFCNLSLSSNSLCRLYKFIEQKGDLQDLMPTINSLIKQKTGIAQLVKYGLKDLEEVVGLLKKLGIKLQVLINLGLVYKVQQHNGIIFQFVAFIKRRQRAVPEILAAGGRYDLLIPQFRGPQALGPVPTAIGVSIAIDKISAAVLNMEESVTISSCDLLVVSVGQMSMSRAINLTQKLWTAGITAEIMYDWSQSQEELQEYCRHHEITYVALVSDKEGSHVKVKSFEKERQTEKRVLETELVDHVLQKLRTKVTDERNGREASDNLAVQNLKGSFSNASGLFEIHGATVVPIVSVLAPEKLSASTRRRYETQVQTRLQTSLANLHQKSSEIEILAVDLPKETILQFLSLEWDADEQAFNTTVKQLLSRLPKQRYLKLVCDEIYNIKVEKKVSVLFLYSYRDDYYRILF
Assay [11] deals with Mitogen-activated protein kinase kinase kinase kinase 1 (Homo sapiens) (UniProt Q92918). The assay is described as follows: Inhibition of human recombinant HPK1 at 500 nM in presence of ATP by radiometric assay relative to control.
Assay [12] addresses T3, Serine/threonine-protein kinase Sgk2 (Homo sapiens) (UniProt Q9HBY8).
T3 sequence (whole entry): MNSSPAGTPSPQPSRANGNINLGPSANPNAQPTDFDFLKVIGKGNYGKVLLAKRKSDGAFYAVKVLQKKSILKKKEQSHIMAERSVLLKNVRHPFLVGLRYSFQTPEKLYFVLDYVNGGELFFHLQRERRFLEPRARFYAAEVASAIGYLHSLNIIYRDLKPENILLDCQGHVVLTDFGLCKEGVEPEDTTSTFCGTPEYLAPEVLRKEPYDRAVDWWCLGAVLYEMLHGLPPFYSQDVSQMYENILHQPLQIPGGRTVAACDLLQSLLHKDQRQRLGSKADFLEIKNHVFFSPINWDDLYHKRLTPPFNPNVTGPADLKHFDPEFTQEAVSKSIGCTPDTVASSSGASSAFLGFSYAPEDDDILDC
The assay is described as follows: Inhibition of human recombinant SGK2 at 500 nM in presence of ATP by radiometric assay relative to control.

ALK tyrosine kinase receptor (Homo sapiens), sequence (Q9UM73 19-1620 limits assumed): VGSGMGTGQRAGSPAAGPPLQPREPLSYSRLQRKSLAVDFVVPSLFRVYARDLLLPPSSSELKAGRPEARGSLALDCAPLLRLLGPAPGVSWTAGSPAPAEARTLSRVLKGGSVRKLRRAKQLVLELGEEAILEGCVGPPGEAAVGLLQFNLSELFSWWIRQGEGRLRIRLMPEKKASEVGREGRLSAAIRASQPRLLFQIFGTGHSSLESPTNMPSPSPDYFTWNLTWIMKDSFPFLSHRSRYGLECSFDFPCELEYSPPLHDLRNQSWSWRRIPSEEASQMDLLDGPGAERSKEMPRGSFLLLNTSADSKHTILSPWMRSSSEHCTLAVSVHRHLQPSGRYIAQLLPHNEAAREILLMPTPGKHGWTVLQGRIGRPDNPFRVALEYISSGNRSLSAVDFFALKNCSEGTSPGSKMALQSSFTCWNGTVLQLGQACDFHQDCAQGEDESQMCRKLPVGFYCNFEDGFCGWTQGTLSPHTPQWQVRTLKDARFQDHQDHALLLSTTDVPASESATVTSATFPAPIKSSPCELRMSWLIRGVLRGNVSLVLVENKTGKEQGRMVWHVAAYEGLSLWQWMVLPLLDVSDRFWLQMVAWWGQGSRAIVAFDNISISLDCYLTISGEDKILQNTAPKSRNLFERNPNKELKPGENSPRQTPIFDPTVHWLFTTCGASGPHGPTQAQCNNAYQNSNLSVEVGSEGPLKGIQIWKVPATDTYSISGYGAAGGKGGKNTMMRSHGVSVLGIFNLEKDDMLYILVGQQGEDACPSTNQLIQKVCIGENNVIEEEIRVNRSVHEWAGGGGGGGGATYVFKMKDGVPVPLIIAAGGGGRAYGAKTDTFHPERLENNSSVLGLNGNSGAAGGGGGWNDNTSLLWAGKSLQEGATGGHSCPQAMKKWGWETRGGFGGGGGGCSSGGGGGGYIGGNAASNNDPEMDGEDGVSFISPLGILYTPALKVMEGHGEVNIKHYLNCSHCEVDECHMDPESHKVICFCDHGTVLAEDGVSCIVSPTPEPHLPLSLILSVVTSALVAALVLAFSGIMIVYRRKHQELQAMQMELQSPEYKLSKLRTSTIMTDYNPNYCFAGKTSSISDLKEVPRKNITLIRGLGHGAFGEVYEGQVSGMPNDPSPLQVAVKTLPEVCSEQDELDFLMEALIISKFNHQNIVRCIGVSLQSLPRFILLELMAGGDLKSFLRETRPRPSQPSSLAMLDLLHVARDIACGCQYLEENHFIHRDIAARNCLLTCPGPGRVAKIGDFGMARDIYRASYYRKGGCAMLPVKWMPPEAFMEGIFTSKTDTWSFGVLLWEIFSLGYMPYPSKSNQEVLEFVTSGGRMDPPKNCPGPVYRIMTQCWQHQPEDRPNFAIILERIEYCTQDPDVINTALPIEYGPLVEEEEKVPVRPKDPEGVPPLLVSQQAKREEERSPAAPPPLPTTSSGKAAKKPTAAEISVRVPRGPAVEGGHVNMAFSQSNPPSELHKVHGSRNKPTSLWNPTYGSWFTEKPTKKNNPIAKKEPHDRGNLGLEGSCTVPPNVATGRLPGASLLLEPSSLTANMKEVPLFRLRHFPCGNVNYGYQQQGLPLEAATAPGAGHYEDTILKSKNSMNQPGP
Cyclin-dependent kinase 18 (Homo sapiens), sequence (Q07002 whole entry): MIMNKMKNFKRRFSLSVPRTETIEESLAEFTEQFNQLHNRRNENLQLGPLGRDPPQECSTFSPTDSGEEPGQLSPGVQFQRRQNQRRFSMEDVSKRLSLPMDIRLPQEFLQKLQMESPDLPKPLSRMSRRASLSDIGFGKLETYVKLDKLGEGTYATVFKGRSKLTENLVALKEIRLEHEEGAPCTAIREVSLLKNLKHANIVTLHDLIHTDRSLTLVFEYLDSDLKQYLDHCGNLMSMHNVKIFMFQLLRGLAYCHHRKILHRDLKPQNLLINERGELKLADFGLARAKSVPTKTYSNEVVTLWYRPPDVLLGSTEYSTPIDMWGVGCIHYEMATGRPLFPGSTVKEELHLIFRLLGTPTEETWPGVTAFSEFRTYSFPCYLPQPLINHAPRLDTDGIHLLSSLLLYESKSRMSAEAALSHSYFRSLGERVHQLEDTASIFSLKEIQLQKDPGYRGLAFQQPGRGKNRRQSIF
Serine/threonine-protein kinase MARK2 (Homo sapiens), sequence (Q7KZI7 whole entry): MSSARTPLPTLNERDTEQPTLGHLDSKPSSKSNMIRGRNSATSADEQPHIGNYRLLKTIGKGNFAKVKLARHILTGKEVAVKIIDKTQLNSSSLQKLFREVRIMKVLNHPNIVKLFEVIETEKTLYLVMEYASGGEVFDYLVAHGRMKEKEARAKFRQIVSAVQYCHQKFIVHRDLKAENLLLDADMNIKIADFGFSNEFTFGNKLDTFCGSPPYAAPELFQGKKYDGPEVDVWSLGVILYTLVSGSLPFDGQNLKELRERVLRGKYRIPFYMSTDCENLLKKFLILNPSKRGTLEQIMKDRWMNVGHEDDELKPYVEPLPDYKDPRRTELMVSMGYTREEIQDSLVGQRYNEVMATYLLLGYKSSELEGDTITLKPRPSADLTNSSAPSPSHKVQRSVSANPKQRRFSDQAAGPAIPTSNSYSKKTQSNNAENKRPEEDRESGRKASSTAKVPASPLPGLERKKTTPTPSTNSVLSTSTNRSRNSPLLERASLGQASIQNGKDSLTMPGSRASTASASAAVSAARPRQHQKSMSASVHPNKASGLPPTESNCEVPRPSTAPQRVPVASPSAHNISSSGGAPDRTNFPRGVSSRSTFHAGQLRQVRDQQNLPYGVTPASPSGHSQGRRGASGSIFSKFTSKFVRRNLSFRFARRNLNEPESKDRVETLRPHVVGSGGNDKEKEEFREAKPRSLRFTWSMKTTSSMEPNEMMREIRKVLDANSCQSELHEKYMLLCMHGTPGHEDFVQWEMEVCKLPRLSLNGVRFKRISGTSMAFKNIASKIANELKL

Take `O=C(N[C@@H](C1CC1)C(F)(F)F)c1cc(-c2cnn3cc(-c4ccc(F)cc4)cnc23)cs1`: the fold change (FC) in assay [1] amounted to 0.05; in assay [3], 0.16; in [4], 0.07; in assay [5], 0.07; in [7], 0.64. Besides, the inhibition in [2] and in [6] was 0% each time.
As for `CNC(=O)c1ccccc1Oc1nc(Nc2cc(OC)c(OC)c(OC)c2)ncc1Br`, the inhibition in assay [8] worked out at 20%; in assay [11], 32%; in [12], 17%. The fold change (FC) in assay [9] was 0.14; in [10], 0.03.
